# Data published in PMC8341669 (RSC Chemical Biology, 2021).
# Test: CD spectrum / MD helical content of the peptide in the free state
# Type: physicochemical
# Settings: CD in H2O at 200 μM and MD simulations
# Outline: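 Peptide dissolved in HPLC-grade water at 200 μM and CD spectra recorded on a spectropolarimeter. Free peptide in solution MD: steepest-descent minimisation, 1 ns NVT (300 K, V-rescale) and 1 ns NPT (1 bar, Parrinello–Rahman) equilibration with heavy-atom restraints stepped off, then four 200 ns NPT production runs per peptide; PME electrostatics, 10 Å van der Waals cut-off, LINCS constraints.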
sequence,measurement,value
RIRREEYLKAIQ [Linear],α-helical content in the free state,lower α-helical content
